Test results: ChEMBL document CHEMBL1123067, “Evaluation of the brain-specific delivery of radioiodinated (iodophenyl)alkyl-substituted amines coupled to a dihydropyridine carrier” (J Med Chem, 1985)

Assays:
Assay type in all cases: ADME, organism-based
[1] = test system: Rattus norvegicus; test: Distribution of radioactivity in brain tissues of Sprague-Dawley rats after 15 min injecton by intravenously; 0.03-0.06; conditions: in vivo, iv, 0.25 h
[2] = test system: Rattus norvegicus; test: Distribution of radioactivity in heart tissues of Sprague-Dawley rats after 5 min injecton by intravenously; 0.79-0.85; conditions: in vivo, iv
Method in brief: (§1)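 Female Sprague-Dawley rats, 10–12 weeks old (170–200 g), fed ad libitum, under ether anaesthesia. Each received 15.1 μCi of the ¹²⁵I-labelled pyridinium conjugate or 10.6 μCi of the dihydropyridine conjugate by lateral tail vein. Dose was in 20% Me2SO/saline with vitamin E (~5 mg/mL), 0.22-μm filtered. Five rats per time point. Tissue activity was read against injected-solution standards as % injected dose/g.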

[3] = test system: Rattus norvegicus; test: Distribution of radioactivity in lung tissues of Sprague-Dawley rats after 15 min injecton by intravenously; 0.58-0.86; conditions: in vivo, iv, 0.25 h
Method in brief: (§2)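 Female Sprague-Dawley rats, 10–12 weeks, 170–200 g, fed ad libitum, five per time point. Agent dissolved in minimal Me2SO, diluted with saline to 20% Me2SO, with vitamin E (~5 mg/mL) added, 0.22-µm filtered. 15.1 or 10.6 µCi (per agent) injected into lateral tail vein under ether. Lungs taken; % injected dose/g against injected-solution standards; mean (range).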

[4] = test system: Rattus norvegicus; test: Distribution of radioactivity in liver tissues of Sprague-Dawley rats after 60 min injecton by intravenously; 0.38-0.57; conditions: in vivo, iv, 1 h; method in brief: as §1
[5] = test system: Rattus norvegicus; test: Distribution of radioactivity in blood tissues of Sprague-Dawley rats after 15 min injecton by intravenously; 0.72-1.03; conditions: in vivo, iv, 0.25 h
[6] = test system: Rattus norvegicus; test: Distribution of radioactivity in brain tissues of Sprague-Dawley rats after 5 min injecton by intravenously; 0.05-0.07; conditions: in vivo, iv
[7] = test system: Rattus norvegicus; test: Distribution of radioactivity in kidney tissues of Sprague-Dawley rats after 5 min injecton by intravenously; 1.73-2.64; conditions: in vivo, iv; method in brief: as §1
[8] = test system: Rattus norvegicus; test: Distribution of radioactivity in liver tissues of Sprague-Dawley rats after 30 min injecton by intravenously; 0.54-0.89; conditions: in vivo, iv, 0.5 h; method in brief: as §1
[9] = test system: Rattus norvegicus; test: Distribution of radioactivity in kidney tissues of Sprague-Dawley rats after 30 min injecton by intravenously; 0.58-0.73; conditions: in vivo, iv, 0.5 h; method in brief: as §1
[10] = test system: Rattus norvegicus; test: Distribution of radioactivity in blood tissues of Sprague-Dawley rats after 30 min injecton by intravenously; 0.65-0.83; conditions: in vivo, iv, 0.5 h
[11] = test system: Rattus norvegicus; test: Distribution of radioactivity in heart tissues of Sprague-Dawley rats after 30 min injecton by intravenously; 0.58-0.82; conditions: in vivo, iv, 0.5 h; method in brief: as §1
[12] = test system: Rattus norvegicus; test: Distribution of radioactivity in brain tissues of Sprague-Dawley rats after 30 min injecton by intravenously; 0.03-0.06; conditions: in vivo, iv, 0.5 h
[13] = test system: Rattus norvegicus; test: Distribution of radioactivity in liver tissues of Sprague-Dawley rats after 5 min injecton by intravenously; 1.03-1.31; conditions: in vivo, iv; method in brief: as §1
[14] = test system: Rattus norvegicus; test: Distribution of radioactivity in heart tissues of Sprague-Dawley rats after 15 min injecton by intravenously; 0.68-0.84; conditions: in vivo, iv, 0.25 h
[15] = test system: Rattus norvegicus; test: Distribution of radioactivity in liver tissues of Sprague-Dawley rats after 15 min injecton by intravenously; 0.81-1.18; conditions: in vivo, iv, 0.25 h; method in brief: as §1
[16] = test system: Rattus norvegicus; test: Distribution of radioactivity in lung tissues of Sprague-Dawley rats after 30 min injecton by intravenously; 0.54-0.7; conditions: in vivo, iv, 0.5 h; method in brief: as §2
[17] = test system: Rattus norvegicus; test: Distribution of radioactivity in blood tissues of Sprague-Dawley rats after 60 min injecton by intravenously; 0.58-0.77; conditions: in vivo, iv, 1 h
[18] = test system: Rattus norvegicus; test: Distribution of radioactivity in brain tissues of Sprague-Dawley rats after 60 min injecton by intravenously; 0.03-0.06; conditions: in vivo, iv, 1 h
[19] = test system: Rattus norvegicus; test: Distribution of radioactivity in kidney tissues of Sprague-Dawley rats after 60 min injecton by intravenously; 0.49-0.57; conditions: in vivo, iv, 1 h; method in brief: as §1
[20] = test system: Rattus norvegicus; test: Distribution of radioactivity in blood tissues of Sprague-Dawley rats after 5 min injecton by intravenously; 1.0-1.24; conditions: in vivo, iv
[21] = test system: Rattus norvegicus; test: Distribution of radioactivity in lung tissues of Sprague-Dawley rats after 60 min injecton by intravenously; 0.5-0.65; conditions: in vivo, iv, 1 h; method in brief: as §2
[22] = test system: Rattus norvegicus; test: Distribution of radioactivity in heart tissues of Sprague-Dawley rats after 60 min injecton by intravenously; 0.58-0.75; conditions: in vivo, iv, 1 h; method in brief: as §1
[23] = test system: Rattus norvegicus; test: Distribution of radioactivity in kidney tissues of Sprague-Dawley rats after 15 min injecton by intravenously; 0.62-0.92; conditions: in vivo, iv, 0.25 h; method in brief: as §1
[24] = test system: Rattus norvegicus; test: Distribution of radioactivity in lung tissues of Sprague-Dawley rats after 5 min injecton by intravenously; 0.76-0.91; conditions: in vivo, iv; method in brief: as §2

Distribution [1]: 0.05%
Distribution [2]: 0.83%
Distribution [3]: 0.72%
Distribution [4]: 0.49%
Distribution [5]: 0.87%
Distribution [6]: 0.06%
Distribution [7]: 2.1%
Distribution [8]: 0.71%
Distribution [9]: 0.65%
Distribution [10]: 0.75%
Distribution [11]: 0.68%
Distribution [12]: 0.04%
Distribution [13]: 1.18%
Distribution [14]: 0.76%
Distribution [15]: 1.04%
Distribution [16]: 0.62%
Distribution [17]: 0.67%
Distribution [18]: 0.04%
Distribution [19]: 0.53%
Distribution [20]: 1.11%
Distribution [21]: 0.57%
Distribution [22]: 0.67%
Distribution [23]: 0.74%
Distribution [24]: 0.84%
SMILES: C[n+]1cccc(C(=O)Nc2ccc([125I])cc2)c1.[I-]
